In ChEMBL document CHEMBL4350958, “Rational Design of Short Peptide Variants by Using Kunitzin-RE, an Amphibian-Derived Bioactivity Peptide, for Acquired Potent Broad-Spectrum Antimicrobial and Improved Therapeutic Potential of Commensalism Coinfection of Pathogens” (J Med Chem, 2019):
Values after ≈ are worked out from the molar mass of the structure shown. Where a SMILES comes first, the peptide text is derived from it.

Legend:
Escherichia coli [1] = experiment: Bactericidal activity against Escherichia coli K88 incubated for 24 hrs followed by replating on agar plate and measured after overnight incubation; format: functional; settings: for MBC: K88, 24 h, read-out: MBC>99.9
Procedure, shortened: (§1)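 Mid-log bacteria diluted in MHB to (0.5–1) × 10^5 CFU/mL and mixed 1:1 with peptide serially diluted in 0.2% BSA. After 24 h at 37 °C, 50 μL of each mixture was plated on agar and incubated overnight. MBC taken as the lowest concentration killing >99.9% of cells. At least three independent experiments, each with three technical replicates.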

Candida albicans [2] = experiment: Antifungal activity against Candida albicans cgmcc2.2086 measured after 48 hrs in presence of CaCl by broth microdilution method; format: functional
Staphylococcus aureus [3] = experiment: Antibacterial activity against methicillin-resistant Staphylococcus aureus ATCC 43300 measured after 24 hrs; format: functional
Procedure, shortened: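 Broth microdilution modified from NCCLS. Mid-log bacteria at (0.5–1) × 10^5 CFU mL−1 in MHB, mixed with peptides serially diluted in 0.2% BSA. Incubated 24 h at 37 °C, read at A492. MIC taken as lowest concentration giving 95% growth inhibition. At least three independent experiments, each with three technical replicates.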

Salmonella typhimurium [4] = experiment: Bactericidal activity against Salmonella typhimurium C7731 incubated for 24 hrs followed by replating on agar plate and measured after overnight incubation; format: functional, Salmonella enterica subsp. enterica serovar Typhimurium; settings: for MBC: Salmonella enterica, C7731, 24 h, read-out: MBC>99.9; procedure, shortened: as §1
Escherichia coli [5] = experiment: Antibacterial activity against Escherichia coli ATCC 25922 measured after 18 to 24 hrs in presence of NH4Cl; format: functional
Candida tropicalis = experiment: Fungicidal activity against Candida tropicalis cgmcc2.1975 incubated for 48 hrs followed by replating on YM agar plate and measured after 48 hrs; format: functional
Procedure, shortened: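 Yeast diluted in MOPS-buffered RPMI 1640 to (0.5–1) × 10^3 CFU/mL (CLSI M27-A2, modified) and mixed 1:1 with peptide serially diluted in 0.2% BSA. After 48 h at 28 °C, 50 μL per well was plated on YM agar and incubated 48 h at 28 °C. MFC taken as the lowest concentration killing ≥99.9% of cells. Three or more independent experiments, triplicate wells.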

[6] = Therapeutic index, ratio of MHC10 for hemolytic activity in human RBC to MIC95 against Candida albicans cgmcc2.2086; format: toxicity; settings: human red blood cells (erythrocytes), read-out: TI
Procedure, shortened: (§2)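 Therapeutic index = MHC divided by MIC. MHC is the lowest concentration giving >10% lysis of human RBC (1 h, 37 °C, 1-128 µM, A576). MIC is 95% growth inhibition by broth microdilution: bacteria in MHB 24 h at 37 °C; Candida in MOPS-buffered RPMI 1640 at (0.5–1) × 10^3 CFU mL−1, 48 h at 28 °C.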

[7] = Antibacterial activity against Salmonella pullorum ATCC 7913 measured after 24 hrs; format: functional, Salmonella enterica subsp. enterica serovar Pullorum; settings: Salmonella enterica, ATCC 7913, 24 h
Procedure, shortened: (§3)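 Broth microdilution adapted from NCCLS. Mid-log bacteria were diluted in MHB to a final (0.5–1) × 10^5 CFU mL−1. Peptides were serially diluted in 0.2% BSA and mixed with an equal volume of cells. After 24 h at 37 °C, MIC was read at A492 as the lowest concentration inhibiting 95% of growth. At least three independent experiments, each with three technical replicates.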

Candida albicans [8] = experiment: Antifungal activity against Candida albicans cgmcc2.2086 measured after 48 hrs in presence of ZnCl by broth microdilution method; format: functional
Escherichia coli [9] = experiment: Antibacterial activity against Escherichia coli ATCC 25922 measured after 18 to 24 hrs in presence of KCl; format: functional
[10] = Therapeutic index, ratio of MHC10 for hemolytic activity in human RBC to MIC95 against Staphylococcus epidermidis ATCC 12228; format: toxicity; settings: human red blood cells (erythrocytes), read-out: TI; procedure, shortened: as §2
Escherichia coli [11] = experiment: Bactericidal activity against Escherichia coli 078 incubated for 24 hrs followed by replating on agar plate and measured after overnight incubation; format: functional; settings: for MBC: Escherichia coli, 078, 24 h, read-out: MBC>99.9
Procedure, shortened: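 After the 24 h, 37 °C MHB microdilution (0.5–1 × 10^5 CFU mL−1 inoculum, peptides diluted in 0.2% BSA), 50 μL from each well was plated on agar and incubated overnight. MBC was taken as the lowest concentration killing >99.9% of cells. Three or more independent experiments, each with triplicate technical replicates.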

[12] = Therapeutic index, ratio of MHC10 for hemolytic activity in human RBC to MIC95 against Escherichia coli ATCC 25922; format: toxicity; settings: human red blood cells (erythrocytes), pooled result: one value given for 9 cell lines, strains, targets or settings, read-out: TI; procedure, shortened: as §2
Salmonella typhimurium [13] = experiment: Bactericidal activity against Salmonella typhimurium ATCC 14028 incubated for 24 hrs followed by replating on agar plate and measured after overnight incubation; format: functional, Salmonella enterica subsp. enterica serovar Typhimurium; settings: for MBC: Salmonella enterica, ATCC 14028, 24 h, read-out: MBC>99.9; procedure, shortened: as §1
Staphylococcus aureus [14] = experiment: Antibacterial activity against Staphylococcus aureus ATCC 29213 measured after 18 to 24 hrs in presence of MgCl2; format: functional
Candida parapsilosis = experiment: Antifungal activity against Candida parapsilosis cgmcc2.3989 measured after 48 hrs by broth microdilution method; format: functional
Procedure, shortened: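 Modified CLSI M27-A2 microdilution. Yeast colonies were diluted in MOPS-buffered RPMI 1640 to a final (0.5–1) × 10^3 CFU mL−1 and mixed with an equal volume of peptide serially diluted in 0.2% BSA. After 48 h at 28 °C, MIC was read at A492 as the lowest concentration inhibiting 95% of growth. At least three independent experiments, each with three technical replicates.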

Escherichia coli [15] = experiment: Antibacterial activity against Escherichia coli K88 measured after 24 hrs; format: functional; procedure, shortened: as §3
Escherichia coli [16] = experiment: Bactericidal activity against Escherichia coli UB1005 incubated for 24 hrs followed by replating on agar plate and measured after overnight incubation; format: functional; settings: for MBC: UB1005, 24 h, read-out: MBC>99.9; procedure, shortened: as §1
Salmonella typhimurium [17] = experiment: Antibacterial activity against Salmonella typhimurium C7731 measured after 24 hrs; format: functional, Salmonella enterica subsp. enterica serovar Typhimurium; procedure, shortened: as §3
[18] = Conformational stability in pH 7.4 sodium phosphate buffer assessed as absorption spectra at minimum dichroic band at 35 uM by CD spectra analysis; format: physicochemical; settings: pH 7.4, 35 µM
Procedure, shortened: (§4)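 CD spectra from 190 to 250 nm of peptide at 35 μM in 10 mM PBS, 30 mM SDS micelles or 50% TFE, recorded in a 1.0-mm quartz cell. Ellipticity was converted to mean residue ellipticity. Three independent scans, each averaged over more than 3 runs.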

[19] = Cytotoxicity against mouse RAW264.7 cells assessed as cell viability at 2 to 64 uM measured after 18 to 24 hrs by MTT assay relative to control; format: cell-based; settings: RAW264.7 cells, read-out: Activity
Procedure, shortened: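 MTT assay: RAW264.7 cells seeded at 1.0–2.0×10^4 per well and exposed to peptide (2–64 µM) for 18–24 h at 37 °C in 5% CO2. MTT (0.5 mg/mL) added for 4 h, formazan dissolved in DMSO, read at 570 nm. At least three independent experiments with triplicate wells.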

[20] = Conformational stability in 50% trifluoro-ethyl alcohol assessed as alpha-helical structural propensity by measuring absorption spectra at minimum dichroic band at 35 uM by CD spectra analysis; format: physicochemical; procedure, shortened: as §4
[21] = Lodderomyces parapsilosis, cgmcc2.3989, 48 h
[22] = Salmonella enterica, C7731, 24 h
[23] = Salmonella enterica subsp. enterica serovar Typhimurium

Compound	MBC (Escherichia coli [1]) [µM]	MIC95 (Candida albicans [2]; cgmcc2.2086, 48 h) [µM]	MIC95 (Staphylococcus aureus [3]; ATCC 43300, 24 h) [µM]	MBC (Salmonella typhimurium [4]) [µM]	MIC95 (Escherichia coli [5]) [µM]	selectivity ratio [6]	MIC95 [7] [µM]	MIC95 (Candida albicans [8]; cgmcc2.2086, 48 h) [µM]	MIC95 (Escherichia coli [9]) [µM]	selectivity ratio [10]	MBC (Escherichia coli [11]) [µM]	selectivity ratio [12]	MBC (Salmonella typhimurium [13]) [µM]	MIC95 (Staphylococcus aureus [14]) [µM]	MIC95 (Candida parapsilosis; [21]) [µM]	MIC95 (Escherichia coli [15]; K88, 24 h) [µM]	MBC (Escherichia coli [16]) [µM]	MIC95 (Salmonella typhimurium [17]; [22]) [µM]	Wavelength of minimum CD band [18] [nm]	viability at up to 64 µM [19] [%]	further results
CC[C@H](C)[C@H](NC(=O)CN)C(=O)NCC(=O)N[C@@H](C)C(=O)N[C@H](C(=O)N[C@@H](CC(C)C)C(=O)N[C@@H](CCCCN)C(=O)N[C@H](C(=O)N[C@@H](CC(C)C)C(=O)N[C@H](C(=O)N[C@H](C(=O)NCC(=O)N[C@@H](CC(C)C)C(=O)N1CCC[C@H]1C(=O)N[C@@H](C)C(=O)N[C@@H](CC(C)C)C(=O)N[C@H](C(=O)N[C@@H](CO)C(=O)N[C@@H](Cc1c[nH]c2ccccc12)C(=O)N[C@H](C(=O)N[C@@H](CCCCN)C(=O)N[C@@H](CCCNC(=N)N)C(=O)N[C@@H](CCCCN)C(=O)N[C@@H](CCCNC(=N)N)C(=O)N[C@@H](CCC(N)=O)C(=O)N[C@@H](CCC(N)=O)C(N)=O)[C@@H](C)CC)[C@@H](C)CC)[C@@H](C)O)[C@@H](C)O)C(C)C)C(C)C [MELITTIN]	2 (≈ 5.69 µg/mL)	8	1 (≈ 2.85 µg/mL)	4 (≈ 11.4 µg/mL)	2	0.32	2 (≈ 5.69 µg/mL)	4	2	0.35	2 (≈ 5.69 µg/mL)	0.54	2 (≈ 5.69 µg/mL)	4	2 (≈ 5.69 µg/mL)	1 (≈ 2.85 µg/mL)	2 (≈ 5.69 µg/mL)	2 (≈ 5.69 µg/mL)	–	–	MFC<=99.9 (Candida tropicalis): 4 µM (≈ 11.4 µg/mL)
H-AARIILRNRFR-NH2	64	> 128	> 128	128	16	2	16	> 128	64	2	32	9.33	64	> 128	> 128	32	32	32	200	90 to 100	Activity [20]: 208 to 222 nm
CC[C@H](C)[C@H](NC(=O)[C@H](CCCCN)NC(=O)[C@H](C)NC(=O)[C@H](C)N)C(=O)N[C@H](C(=O)N[C@@H](CC(C)C)C(=O)N[C@@H](CC(N)=O)C(=O)N1CCC[C@H]1C(=O)N[C@@H](CCCCN)C(=O)N[C@@H](Cc1ccccc1)C(=O)N[C@@H](CCCNC(=N)N)C(=O)N[C@@H](CS)C(=O)N[C@@H](CCCCN)C(=O)N[C@@H](C)C(=O)N[C@@H](C)C(=O)N[C@@H](Cc1ccccc1)C(=O)N[C@@H](CS)C(N)=O)[C@@H](C)CC (H-AAKIILNPKFRCKAAFC-NH2)	64 (≈ 121 µg/mL)	> 128	> 128	–	32	0.25	64 (≈ 121 µg/mL)	> 128	32	0.3	–	0.5	128 (≈ 242 µg/mL)	> 128	> 128	32 (≈ 60.6 µg/mL)	128 (≈ 242 µg/mL)	> 128	200	90 to 100	Stability [20]: Unstable
GENTAMICIN	–	–	–	–	1	–	–	–	1	–	–	–	–	1	–	–	–	–	–	–	MBC>99.9 (Escherichia coli [1]): 1 µM; MIC95 (Candida albicans [2]): > 128 µM; MIC95 (Staphylococcus aureus [3]): 8 µM; MBC>99.9 (Salmonella typhimurium [4]; [23]): 2 µM; MIC95 (Candida albicans [8]): > 128 µM; MBC>99.9 (Escherichia coli [11]): 0.5 µM; MBC>99.9 (Salmonella typhimurium [13]; [23]): 4 µM; MIC95 (Candida parapsilosis): > 128 µM; MIC95 (Escherichia coli [15]): 1 µM; MBC>99.9 (Escherichia coli [16]): 1 µM; MIC95 (Salmonella typhimurium [17]; [23]): 1 µM
CC(C)(O/N=C(\C(=O)N[C@@H]1C(=O)N2C(C(=O)[O-])=C(C[n+]3ccccc3)CS[C@H]12)c1csc(N)n1)C(=O)O [CEFTAZIDIME]	1 (≈ 0.547 µg/mL)	> 128	16 (≈ 8.75 µg/mL)	1 (≈ 0.547 µg/mL)	2	–	1 (≈ 0.547 µg/mL)	> 128	2	–	0.5 (≈ 0.273 µg/mL)	–	1 (≈ 0.547 µg/mL)	16	> 128	1 (≈ 0.547 µg/mL)	2 (≈ 1.09 µg/mL)	1 (≈ 0.547 µg/mL)	–	–	–
